Measured values taken from ChEMBL document CHEMBL4138048, “Synthesis of substituted 2H-benzo[e]indazole-9-carboxylate as a potent antihyperglycemic agent that may act through IRS-1, Akt and GSK-3β pathways” (Medchemcomm, 2017).
The source made the active and inactive calls. The calls are words filed in the database; no cut-off is given here.

Columns and labels:
Mus musculus [1] = assay: Antihyperglycemic activity in db/db mouse assessed as reduction in fasting blood glucose level at 10 mg/kg, po qd for 15 days; assay type: functional; set-up: scale not given: the % may be the effect or the level left
Method in brief: (§1)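 db/db mice given 3, 10 or 30 mg/kg orally once a day for 15 consecutive days, alongside vehicle controls. Serum triglyceride, total cholesterol, HDL-C and insulin measured, along with fasting blood glucose. Expressed as mean % change in 5 animals per group versus control.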

Mus musculus [2] = assay: Antihyperglycemic activity in db/db mouse assessed as improvement on glucose tolerance by measuring blood glucose AUC level at 10 mg/kg, po qd for 10 days by oral glucose tolerance test; assay type: functional
Method in brief: (§2)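 db/db mice dosed orally once daily for 15 consecutive days at 3, 10 or 30 mg/kg, with vehicle controls and pioglitazone at 10 mg/kg. Oral glucose tolerance tests on day 10 and day 15. Overall improvement in glucose tolerance calculated against vehicle control. Mean % change in 5 animals per group.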

L6 [3] = assay: Stimulation of [3H]2-deoxyglucose uptake in rat L6 cells incubated for 16 hrs by scintillation counting method; assay type: functional, cell-based
Method in brief: (§3)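 L6 myotubes incubated with the compound […]; insulin at 100 nM for 20 min served as the positive control. Uptake of ³H-2-deoxyglucose measured and expressed as fold stimulation relative to the control condition.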

Rattus norvegicus [4] = assay: Antihyperglycemic activity in Sprague-Dawley rat model of STZ-induced diabetes assessed as improvement on glucose tolerance at 100 mg/kg, po dosed 30 mins before sucrose load and measured after 5 hrs post sucrose load by glucometry; assay type: functional
Method in brief: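 Sucrose-challenged streptozotocin-induced diabetic rats, single oral dose of 100 mg/kg b.wt. Blood glucose profile followed after sucrose load, and glucose AUC taken over 0–24 h. Percent improvement in glucose tolerance calculated at 5 h post sucrose load. Values are mean % change in 5 animals per group, compared with control.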

Mus musculus [5] = assay: Antihyperglycemic activity in db/db mouse assessed as improvement on glucose tolerance by measuring blood glucose AUC level at 3 mg/kg, po qd for 10 days by oral glucose tolerance test; assay type: functional; method in brief: as §2
Mus musculus [6] = assay: Antihyperglycemic activity in db/db mouse assessed as reduction in fasting blood glucose level at 3 to 30 mg/kg, po qd for 15 days; assay type: functional, organism-based; method in brief: as §1
Mus musculus [7] = assay: Antihyperglycemic activity in db/db mouse assessed as reduction in fasting blood glucose level at 3 mg/kg, po qd for 15 days; assay type: functional; set-up: scale not given: the % may be the effect or the level left; method in brief: as §1
L6 [8] = assay: Cytotoxicity in rat L6 cells assessed as reduction in cell viability at 1 to 50 uM by MTT assay; assay type: cell-based; details: l6, 50 µM
Mus musculus [9] = assay: Antihyperglycemic activity in db/db mouse assessed as improvement on glucose tolerance by measuring blood glucose AUC level at 3 mg/kg, po qd for 15 days by oral glucose tolerance test; assay type: functional; method in brief: as §2
[10] = biological target: T1, Tyrosine-protein phosphatase non-receptor type 1 (Homo sapiens) (UniProt P18031); assay: Inhibition of human recombinant PTP1B using IR5 insulin receptor-beta (1142 to 1153 residues, pY1146) substrate BY Malachite green dye based assay
T1 sequence (whole entry): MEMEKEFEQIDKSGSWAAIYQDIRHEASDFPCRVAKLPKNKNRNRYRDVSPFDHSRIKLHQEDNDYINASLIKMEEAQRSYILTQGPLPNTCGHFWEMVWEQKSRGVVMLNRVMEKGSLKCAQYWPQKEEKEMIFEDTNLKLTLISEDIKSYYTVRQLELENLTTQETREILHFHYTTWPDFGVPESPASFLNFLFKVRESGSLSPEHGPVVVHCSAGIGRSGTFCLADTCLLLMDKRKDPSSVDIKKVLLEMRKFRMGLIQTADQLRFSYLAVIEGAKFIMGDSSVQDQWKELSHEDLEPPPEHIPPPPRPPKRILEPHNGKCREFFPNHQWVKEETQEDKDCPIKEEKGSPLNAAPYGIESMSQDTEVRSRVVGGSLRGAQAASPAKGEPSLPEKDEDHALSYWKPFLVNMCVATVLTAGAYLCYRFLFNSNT

Rattus norvegicus [11] = assay: Antihyperglycemic activity in albino Wistar rat assessed as reduction in blodd glucose level at 100 mg/kg, po dosed 30 mins before sucrose load and measured 30 to 120 mins post sucrose injection by glucometry; assay type: functional, organism-based
Method in brief: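 Normal albino rats given an oral sucrose load, with a single oral dose of 100 mg/kg b.wt. Blood glucose profile followed after the load, and glucose AUC taken over 0–2 h. Percent inhibition of the postprandial rise in blood glucose calculated against control. Mean % change in 5 animals per group.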

Mus musculus [12] = assay: Antihyperglycemic activity in db/db mouse assessed as reduction in triglyceride level at 3 mg/kg, po qd for 15 days; assay type: functional; set-up: scale not given: the % may be the effect or the level left; method in brief: as §1
Mus musculus [13] = assay: Antihyperglycemic activity in db/db mouse assessed as increase in HDL-C level at 3 mg/kg, po qd for 15 days; assay type: functional; method in brief: as §1
L6 [14] = assay: Stimulation of [3H]2-deoxyglucose uptake in rat L6 cells at 10 uM incubated for 16 hrs by scintillation counting method; assay type: functional, cell-based; method in brief: as §3
Mus musculus [15] = assay: Antihyperglycemic activity in db/db mouse assessed as reduction in fasting blood glucose level at 30 mg/kg, po qd for 15 days; assay type: functional; set-up: scale not given: the % may be the effect or the level left; method in brief: as §1
Mus musculus [16] = assay: Antihyperglycemic activity in db/db mouse assessed as reduction in cholesterol level at 30 mg/kg, po qd for 15 days; assay type: functional; set-up: scale not given: the % may be the effect or the level left; method in brief: as §1
Mus musculus [17] = assay: Antihyperglycemic activity in db/db mouse assessed as increase in HDL-C level at 10 mg/kg, po qd for 15 days; assay type: functional; method in brief: as §1
Mus musculus [18] = assay: Antihyperglycemic activity in db/db mouse assessed as improvement on glucose tolerance by measuring blood glucose AUC level at 30 mg/kg, po qd for 15 days by oral glucose tolerance test; assay type: functional; method in brief: as §2
L6 [19] = assay: Stimulation of [3H]2-deoxyglucose uptake in rat L6 cells at 10 uM incubated for 16 hrs by scintillation counting method relative to untreated control; assay type: functional; method in brief: as §3
Mus musculus [20] = assay: Antihyperglycemic activity in db/db mouse assessed as reduction in insulin level at 10 mg/kg, po qd for 15 days; assay type: functional; set-up: scale not given: the % may be the effect or the level left; method in brief: as §1
HepG2 = assay: Inhibition of glucagon-mediated glucose release in human HepG2 cells at 10 uM incubated for 24 hrs by Amplex red glucose/glucose oxidase assay; assay type: functional, cell-based

For `COC(=O)c1c(SC)cc(-c2ccc(C)cc2)c2c1-c1cn(-c3ccccc3)nc1CC2`, the Activity (Mus musculus [1]) was 14.1%, the Activity (Mus musculus [2]) was 13.9% and the Activity (L6 [3]) was “Dose-dependent effect”. For the same compound, the Activity (Rattus norvegicus [4]) was 23.1%, the Activity (Mus musculus [5]) was 7.84% and the Activity (Mus musculus [6]) was “Dose-dependent effect”. For the same compound, the Activity (Mus musculus [7]) was 10.1%, the Activity (L6 [8]) was “Non-Toxic” and the Activity (Mus musculus [9]) was 13.2%. The inhibition [10] was “Dose-dependent effect”, the Activity (Rattus norvegicus [11]) was “Active” and the Activity (Mus musculus [12]) was 8.98%. For the same compound, the Activity (Mus musculus [13]) was 6.27%, the Activity (L6 [14]) was “Active” and the Activity (Mus musculus [15]) was 31.9%. The Activity (Mus musculus [16]) was 22.7%, the Activity (Mus musculus [17]) was 10.9% and the Activity (Mus musculus [18]) was 31.6%. The “fold change (FC)” value (L6 [19]) was 2, the Activity (Mus musculus [20]) was 17.7% and the inhibition (HepG2) was “Active”.
